Source: PubChem (several laboratories)
Only some compounds are listed: those with a hit (about 1.8% of all), similar ones and a draw of the others.
PG9 binder = PG9 antibody binding by small molecule; TR-FRET gp120-PG9 antibody binding; inhibition, % at 6.7 µM; hit rate 0.43% among 360,000; in the data active = inhibition above about 8.5%
Tb MetRS inh = blocks T. brucei methionyl-tRNA synthetase activity. purified T. brucei MetRS, ATP depletion, Kinase-Glo luminescence. inhibition, % at 11.9 µM. hit rate 0.4% among 360,000. AID 624268;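 active = inhibition above a per-plate cutoff of the control wells' mean inhibition plus 3 SD, cut at about 5.5% in these data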;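 also: 0% = DMSO wells median and 100% = median of wells with control inhibitor compound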
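Material – parasite MetRS enzyme · Medium – HEPES-MgCl2-KCl buffer plus DTT, spermine, BSA, pyrophosphatase · Reagent – ATP, methionine and E. coli bulk tRNA substrates · Times – 15 min enzyme-compound preincubation, 2 h reaction, 10 min detection, 25 °C · Measured by – luminescence of leftover ATP · Evaluation – percent inhibition relative to median high and low control wells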
Rin1 Abl inh = blocks binding of human Rin1 to Abl; P00519+Q13671; TR-FRET Rin1/Abl binding, biochemical; inhibition, % at 7.35 µM; hit rate 0.4% among 360,000; in the data active = inhibition above about 5%, passing the limit was not always enough
Target sequence (P00519 whole entry, looked up): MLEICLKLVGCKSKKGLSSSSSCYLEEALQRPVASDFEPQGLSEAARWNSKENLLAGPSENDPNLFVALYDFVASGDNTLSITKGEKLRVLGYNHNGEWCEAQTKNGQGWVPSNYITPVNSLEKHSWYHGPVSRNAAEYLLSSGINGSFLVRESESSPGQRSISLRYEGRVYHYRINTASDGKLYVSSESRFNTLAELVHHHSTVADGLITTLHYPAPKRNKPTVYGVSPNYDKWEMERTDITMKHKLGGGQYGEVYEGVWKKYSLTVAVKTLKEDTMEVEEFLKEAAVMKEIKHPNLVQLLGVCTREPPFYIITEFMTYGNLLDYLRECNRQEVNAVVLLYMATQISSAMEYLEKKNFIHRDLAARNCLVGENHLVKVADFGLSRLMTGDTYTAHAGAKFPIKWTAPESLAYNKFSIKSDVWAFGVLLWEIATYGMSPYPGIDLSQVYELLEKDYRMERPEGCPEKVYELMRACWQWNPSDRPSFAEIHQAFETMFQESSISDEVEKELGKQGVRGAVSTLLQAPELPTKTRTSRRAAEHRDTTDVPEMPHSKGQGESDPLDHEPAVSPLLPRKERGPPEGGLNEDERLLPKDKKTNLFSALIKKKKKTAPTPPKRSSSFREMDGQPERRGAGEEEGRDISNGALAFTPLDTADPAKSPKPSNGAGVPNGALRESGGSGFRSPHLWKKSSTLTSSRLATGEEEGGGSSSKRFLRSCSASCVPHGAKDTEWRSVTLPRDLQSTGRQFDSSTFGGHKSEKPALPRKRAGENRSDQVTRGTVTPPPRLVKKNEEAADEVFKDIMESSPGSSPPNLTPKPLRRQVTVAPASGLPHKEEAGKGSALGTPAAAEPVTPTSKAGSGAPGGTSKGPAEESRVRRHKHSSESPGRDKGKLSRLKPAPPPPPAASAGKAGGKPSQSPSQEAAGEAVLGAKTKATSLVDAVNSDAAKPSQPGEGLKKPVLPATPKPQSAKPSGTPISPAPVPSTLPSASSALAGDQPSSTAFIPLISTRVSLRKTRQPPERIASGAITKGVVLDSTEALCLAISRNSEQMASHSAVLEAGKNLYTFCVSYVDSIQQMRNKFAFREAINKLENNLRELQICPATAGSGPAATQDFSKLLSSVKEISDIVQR
Target sequence (Q13671 whole entry, looked up): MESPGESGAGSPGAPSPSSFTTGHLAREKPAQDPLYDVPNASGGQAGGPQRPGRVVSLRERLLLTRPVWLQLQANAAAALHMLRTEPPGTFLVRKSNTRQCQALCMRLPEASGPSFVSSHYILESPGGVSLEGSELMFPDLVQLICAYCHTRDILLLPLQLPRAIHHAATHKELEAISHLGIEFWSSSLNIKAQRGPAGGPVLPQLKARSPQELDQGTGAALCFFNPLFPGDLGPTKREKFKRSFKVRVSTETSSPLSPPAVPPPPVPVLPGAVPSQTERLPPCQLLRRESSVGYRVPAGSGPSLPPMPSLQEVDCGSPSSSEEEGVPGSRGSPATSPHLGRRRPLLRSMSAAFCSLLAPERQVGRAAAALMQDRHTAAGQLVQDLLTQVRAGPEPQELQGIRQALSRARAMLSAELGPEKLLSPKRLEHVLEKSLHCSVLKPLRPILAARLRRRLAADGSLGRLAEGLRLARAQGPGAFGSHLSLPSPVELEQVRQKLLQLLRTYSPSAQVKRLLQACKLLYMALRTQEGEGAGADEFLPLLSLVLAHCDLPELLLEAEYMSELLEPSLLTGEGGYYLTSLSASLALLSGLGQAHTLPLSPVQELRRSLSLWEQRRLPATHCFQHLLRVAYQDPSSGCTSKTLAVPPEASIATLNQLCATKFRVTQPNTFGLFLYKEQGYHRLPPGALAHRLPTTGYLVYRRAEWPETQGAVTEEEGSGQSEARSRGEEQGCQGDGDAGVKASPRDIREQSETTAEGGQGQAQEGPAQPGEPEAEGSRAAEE
Rev-erbA mod = modulators of human Rev-erb alpha DNA binding; Rev-erbα–FITC-DNA binding, fluorescence polarization, 90 min; activity, % at 10 µM; hit rate 0.79% among 370,000;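 active = activity above about 14%, limit read from the data; passing the limit was not always enough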;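 also: 0% = DMSO wells with 35 nM protein and 100% = DMSO wells with 750 nM protein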
Rin1-Abl confirm = confirmation of inhibitors of human Rin1-Abl interaction. TR-FRET Rin1-Abl binding, purified proteins. shares compounds with Rin1 Abl inh. inhibition, % at 7.35 µM. hit rate 49% among 1,300
GFP quench-1 = GFP fluorescence interference artifact; shares compounds with Rin1 Abl inh; inhibitors/quenchers counterscreen; inhibition, % at 6.75 µM; hit rate 8.5% among 1,300;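 also: ABL1-eGFP fusion protein alone without its partner RIN1-SBP; 0% = protein with vehicle and 100% = wells lacking protein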
GFP quench DR = GFP fluorescence interference dose response | shares compounds with Rin1 Abl inh | GFP fluorescence interference/quenching counterscreen | IC50, µM | 230 tested, under 10 active; call rule not given here;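 also: ABL1-eGFP fusion protein alone without its RIN1 binding partner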
GFP quench-2 = counter-screen for Rin1-Abl interaction inhibitors: GFP fluorescence quenching. shares compounds with Rin1 Abl inh. GFP fluorescence quenching counterscreen, biochemical. IC50, µM. 25 tested, under 10 active. AID 602397; call rule not given here
* marks the source's active call; other numbers are inactive results; nt = no result shown. Rule as the data show it, unless noted: active = inhibition above about 6.5%; inactive = the rest.

SMILES | PG9 binder | Tb MetRS inh | Rin1 Abl inh | Rev-erbA mod | Rin1-Abl confirm | GFP quench-1 | others
C[C@@H]1CN([C@H](C)CO)C(=O)c2cc(NC(=O)Nc3ccc(F)cc3)ccc2O[C@@H](C)CCCCO[C@@H]1CN(C)C(=O)CCCN(C)C | 1 | nt | nt | -3 | nt | nt
c1ccc(CSc2nc3ncncc3[nH]2)cc1 | -1 | -1 | 1 | 1 | nt | nt
O=[N+]([O-])c1ccc(N/N=C/c2ccc(O)c(O)c2O)c(S(=O)(=O)N2CCOCC2)c1 | -1 | 1 | 14* | 5 | 9.5* | 13*
CCN(C(=O)[C@H]1CC(=O)O[C@@H]1c1ccccc1)c1ccccc1 | nt | nt | nt | -1 | nt | nt
O=C(c1cc(COc2cccc3cccnc23)on1)N1CCC[C@H]1CO | -1 | 0 | 54* | -7 | 50* | -1 | GFP quench DR=>67;GFP quench-2=>68
Cc1cc(C(=O)N/N=C2\CCCc3ccccc32)c(C)o1 | -3 | -1 | 11* | -3 | -1 | -2
O=c1c(OC2OC(CO)C(O)C(O)C2O)c(-c2ccc(O)c(O)c2)oc2cc(O)cc(O)c12 (configuration not stated) | -6 | 0 | 16* | 2 | 15* | 4
COc1ccc(S(=O)(=O)NC(C)C(=O)NCc2cccnc2)cc1OC (configuration not stated) | -1 | 0 | 8.4* | 1 | 1 | 1
CC(=O)c1ccc(NC(=O)Nc2ccc(S(=O)(=O)N3CCCC3)cc2)cc1 | -4 | 0 | 15* | 7 | 11* | 1
COc1ccccc1CNc1nc(NCc2ccc(NC(C)=O)cc2)c2sccc2n1 | -2 | 1 | 10* | 2 | 7.8* | 2
CCn1ccc(C(=O)N2CCN(c3ncccn3)CC2)n1 | -6 | 1 | 7.3* | 0 | 6.3* | -1
CCCCC[C@@H]1C=C(C(=O)O)[C@H](c2ccc(Cl)cc2)N1S(=O)(=O)c1ccc(C)cc1 | -1 | 0 | 8.2* | 1 | -3 | 0
Cc1cccc(-n2c(N)c(-c3nc4ccccc4n3C)c3nc4ccccc4nc32)c1 | -1 | 0 | 12* | 5 | -3 | -2
Cn1nc(C(C)(C)C)cc1NC(=O)C1(C)CCN1C(=O)CCc1ccccc1 (configuration not stated) | 0 | 0 | 4 | -3 | nt | nt
O=c1c(O)c(-c2ccc(O)c(O)c2)oc2cc(O)ccc12 | 0 | 0 | 23* | -5 | 22* | 2 | GFP quench DR=>68
CC(=O)c1cc(-c2cccc(C#N)c2)c(=O)n2c1CCC2 | nt | nt | nt | -1 | nt | nt
CC(=O)Nc1ccc(NC(=O)C2CCN(C(=O)c3cccs3)CC2)cc1 | -1 | 0 | 47* | -1 | 71* | -5 | GFP quench DR=>68;GFP quench-2=>68
CC(=O)c1ccc(N2CCN(S(=O)(=O)c3ccc4c(c3)CC(C)N4C(C)=O)CC2)cc1 (configuration not stated) | -2 | -1 | 3 | -5 | nt | nt
Cc1ccc(Cc2c(-c3ccc(Br)cc3)nc3ccc(Cl)cn23)cc1 | 1 | 0 | -1 | -2 | nt | nt
CC(=O)c1c(C)[nH]c(C(=O)Nc2ccccn2)c1C | -2 | -1 | 3 | -6 | nt | nt
COC(=O)c1cc2c(c3c4cc(C)ccc4n(S(=O)(=O)c4cccc(C)c4)c13)C(=O)N(C)C2 | 1 | nt | nt | 0 | nt | nt
Cc1cc(O)ccc1C1(c2ccc(O)cc2C)OC(=O)c2ccccc21 | 0 | 0 | 1 | 5 | nt | nt
Cc1csc(NC(=O)c2ccc(Br)s2)n1 | 0 | 0 | -1 | 9 | nt | nt
CC(NC(=O)c1ccc(F)cc1F)C1CC2CCC1C2 (configuration not stated) | -3 | -1 | 8.1* | 2 | -1 | 0
CNc1ncnc2c1ncn2[C@H]1CN(Cc2ccc(-c3ccccc3)cc2)C[C@@H](CO)O1 | 0 | 0 | 9.7* | -9 | 13* | -2
Cc1cc2nc3c(=O)[nH]c(=O)nc-3n(C[C@@H](O)[C@@H](O)[C@@H](O)COP(=O)(O)O)c2cc1C | nt | nt | nt | 5 | nt | nt
CN(C)c1ccc(CNC(=O)C2(C)Cc3c(-c4cccc(C(N)=O)c4)ccnc3O2)cc1 (configuration not stated) | -2 | 0 | 16* | 2 | 8.3* | 2
Cc1cc2c(s1)c1cnn(-c3ccccc3)c(=O)c1n2C | -1 | -1 | -1 | 6 | nt | nt
Cc1[nH]nc2c1C(c1ccco1)C(C#N)=C(N)O2 (configuration not stated) | -1 | -2 | 5 | 4 | nt | nt
